Assay results: ChEMBL document CHEMBL1629670, “In vitro activities of retigeric acid B alone and in combination with azole antifungal agents against Candida albicans” (2009)
Converted amounts (≈) assume the structure as drawn. The source made the active and inactive calls. The rule behind the calls is not given here.

Assays:
Candida albicans [1] = test: Antifungal activity against Candida albicans CA127 after 48 hrs by broth microdilution method in presence of ketoconazole; type: functional
Method in brief: (§1)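 Checkerboard broth microdilution (CLSI M27-A2) on clinical isolates in RPMI 1640 buffered to pH 7.0 with 0.165 M MOPS. Final inoculum was 0.5 x 10^3 to 2.5 x 10^3 CFU/ml. RAB was tested at 0.25–16 µg/ml against FLC at 0.008–8 µg/ml, or against KCZ or ITR at 0.001–1 µg/ml. Plates ran 48 h at 35°C, read by background-subtracted OD490. MIC was taken at 80% growth reduction versus drug-free control. Run in triplicate.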

Candida albicans [2] = test: Antifungal activity against Candida albicans CA132 after 48 hrs by broth microdilution method in presence of ketoconazole; type: functional; method in brief: as §1
Candida albicans [3] = test: Antifungal activity against Candida albicans CA10 after 48 hrs by broth microdilution method in presence of ketoconazole; type: functional; method in brief: as §1
Candida albicans [4] = test: Antifungal activity against Candida albicans CA135 after 48 hrs by broth microdilution method in presence of ketoconazole; type: functional; method in brief: as §1
Candida albicans [5] = test: Antifungal activity against Candida albicans CA137 after 48 hrs by broth microdilution method in presence of ketoconazole; type: functional; method in brief: as §1
Candida albicans [6] = test: Antifungal activity against Candida albicans CA138 after 48 hrs by broth microdilution method in presence of ketoconazole; type: functional; method in brief: as §1
Candida albicans [7] = test: Antifungal activity against Candida albicans CA1 after 48 hrs by broth microdilution method in presence of itraconazole; type: functional; method in brief: as §1
Candida albicans [8] = test: Antifungal activity against Candida albicans CA2 after 48 hrs by broth microdilution method in presence of itraconazole; type: functional; method in brief: as §1
Candida albicans [9] = test: Antifungal activity against Candida albicans CA3 after 48 hrs by broth microdilution method in presence of itraconazole; type: functional; method in brief: as §1
Candida albicans [10] = test: Antifungal activity against Candida albicans CA4 after 48 hrs by broth microdilution method in presence of itraconazole; type: functional; method in brief: as §1
Candida albicans [11] = test: Antifungal activity against Candida albicans CA127 after 48 hrs by broth microdilution method in presence of itraconazole; type: functional; method in brief: as §1
Candida albicans [12] = test: Antifungal activity against Candida albicans CA132 after 48 hrs by broth microdilution method in presence of itraconazole; type: functional; method in brief: as §1
Candida albicans [13] = test: Antifungal activity against Candida albicans CA10 after 48 hrs by broth microdilution method in presence of itraconazole; type: functional; method in brief: as §1
Candida albicans [14] = test: Antifungal activity against Candida albicans CA135 after 48 hrs by broth microdilution method in presence of itraconazole; type: functional; method in brief: as §1
Candida albicans [15] = test: Antifungal activity against Candida albicans CA137 after 48 hrs by broth microdilution method in presence of itraconazole; type: functional; method in brief: as §1
Candida albicans [16] = test: Antifungal activity against Candida albicans CA138 after 48 hrs by broth microdilution method in presence of itraconazole; type: functional; method in brief: as §1
Candida albicans [17] = test: Antifungal activity against Candida albicans CA10 assessed as log reduction in fungal burden at 8 ug/ml after 48 hrs by time kill analysis in presence of fluconazole; type: functional, organism-based
Method in brief: (§2)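 Time-kill on CA10 in RPMI 1640 starting at 10^5 CFU/ml. Treatments were RAB 8 µg/ml combined with FLC 8 µg/ml, ITR 8 µg/ml or KCZ 2 µg/ml; DMSO <1%; drug-free growth control. Samples were taken before treatment and at 6, 12, 24 and 48 h, then diluted, plated and counted after 48 h at 35°C.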

Candida albicans [18] = test: Antifungal activity against Candida albicans CA10 assessed as log reduction in fungal burden at 8 ug/ml after 48 hrs by time kill analysis in presence of ketoconazole; type: functional, organism-based; method in brief: as §2
Candida albicans [19] = test: Antifungal activity against Candida albicans CA10 assessed as log reduction in fungal burden at 8 ug/ml after 48 hrs by time kill analysis in presence of itraconazole; type: functional, organism-based; method in brief: as §2
Candida albicans [20] = test: Antifungal activity against Candida albicans CA10 assessed as cell viability after 2 hrs by XTT reduction assay in presence of fluconazole; type: functional, organism-based
Method in brief: (§3)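 Viability was read on CA10 time-kill cultures grown in RPMI 1640 from 10^5 CFU/ml. Treatments were RAB 8 µg/ml plus FLC 8 µg/ml, ITR 8 µg/ml or KCZ 2 µg/ml, with DMSO <1%. At each sampling time a 100-µl aliquot got XTT-menadione (final 0.25 mg/ml and 5 µM) and was held in the dark up to 2 h at 35°C. Formazan was read at 490 nm; triplicate means.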

Candida albicans [21] = test: Antifungal activity against Candida albicans CA10 assessed as cell viability after 2 hrs by XTT reduction assay in presence of ketoconazole; type: functional, organism-based; method in brief: as §3
Candida albicans [22] = test: Antifungal activity against Candida albicans CA10 assessed as cell viability after 2 hrs by XTT reduction assay in presence of itraconazole; type: functional, organism-based; method in brief: as §3
Candida albicans [23] = test: Antifungal activity against Candida albicans CA1 after 48 hrs by broth microdilution method; type: functional; conditions: CA1, 48 h
Method in brief: (§4)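 CLSI M27-A2 broth microdilution of clinical isolates in RPMI 1640 buffered to pH 7.0 with 0.165 M MOPS. Final inoculum 0.5 x 10^3 to 2.5 x 10^3 cells/ml, incubated 35°C for 48 h. Growth read as OD490 with background subtracted. MIC taken as the lowest drug concentration giving 80% growth reduction versus drug-free control. Run in triplicate.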

Candida albicans [24] = test: Antifungal activity against Candida albicans CA2 after 48 hrs by broth microdilution method; type: functional; conditions: CA2, 48 h; method in brief: as §4
Candida albicans [25] = test: Antifungal activity against Candida albicans CA3 after 48 hrs by broth microdilution method; type: functional; conditions: CA3, 48 h; method in brief: as §4
Candida albicans [26] = test: Antifungal activity against Candida albicans CA4 after 48 hrs by broth microdilution method; type: functional; conditions: CA4, 48 h; method in brief: as §4
Candida albicans [27] = test: Antifungal activity against Candida albicans CA127 after 48 hrs by broth microdilution method; type: functional; conditions: CA127, 48 h; method in brief: as §4
Candida albicans [28] = test: Antifungal activity against Candida albicans CA132 after 48 hrs by broth microdilution method; type: functional; conditions: CA132, 48 h; method in brief: as §4
Candida albicans [29] = test: Antifungal activity against Candida albicans CA10 after 48 hrs by broth microdilution method; type: functional; conditions: CA10, 48 h; method in brief: as §4
Candida albicans [30] = test: Antifungal activity against Candida albicans CA135 after 48 hrs by broth microdilution method; type: functional; conditions: CA135, 48 h; method in brief: as §4
Candida albicans [31] = test: Antifungal activity against Candida albicans CA137 after 48 hrs by broth microdilution method; type: functional; conditions: CA137, 48 h; method in brief: as §4
Candida albicans [32] = test: Antifungal activity against Candida albicans CA138 after 48 hrs by broth microdilution method; type: functional; conditions: CA138, 48 h; method in brief: as §4
Candida albicans [33] = test: Antifungal activity against Candida albicans CA1 after 48 hrs by broth microdilution method in presence of fluconazole; type: functional; method in brief: as §1
Candida albicans [34] = test: Antifungal activity against Candida albicans CA2 after 48 hrs by broth microdilution method in presence of fluconazole; type: functional; method in brief: as §1
Candida albicans [35] = test: Antifungal activity against Candida albicans CA3 after 48 hrs by broth microdilution method in presence of fluconazole; type: functional; method in brief: as §1
Candida albicans [36] = test: Antifungal activity against Candida albicans CA4 after 48 hrs by broth microdilution method in presence of fluconazole; type: functional; method in brief: as §1
Candida albicans [37] = test: Antifungal activity against Candida albicans CA127 after 48 hrs by broth microdilution method in presence of fluconazole; type: functional; method in brief: as §1
Candida albicans [38] = test: Antifungal activity against Candida albicans CA132 after 48 hrs by broth microdilution method in presence of fluconazole; type: functional; method in brief: as §1
Candida albicans [39] = test: Antifungal activity against Candida albicans CA10 after 48 hrs by broth microdilution method in presence of fluconazole; type: functional; method in brief: as §1
Candida albicans [40] = test: Antifungal activity against Candida albicans CA135 after 48 hrs by broth microdilution method in presence of fluconazole; type: functional; method in brief: as §1
Candida albicans [41] = test: Antifungal activity against Candida albicans CA137 after 48 hrs by broth microdilution method in presence of fluconazole; type: functional; method in brief: as §1
Candida albicans [42] = test: Antifungal activity against Candida albicans CA138 after 48 hrs by broth microdilution method in presence of fluconazole; type: functional; method in brief: as §1
Candida albicans [43] = test: Antifungal activity against Candida albicans CA1 after 48 hrs by broth microdilution method in presence of ketoconazole; type: functional; method in brief: as §1
Candida albicans [44] = test: Antifungal activity against Candida albicans CA2 after 48 hrs by broth microdilution method in presence of ketoconazole; type: functional; method in brief: as §1
Candida albicans [45] = test: Antifungal activity against Candida albicans CA3 after 48 hrs by broth microdilution method in presence of ketoconazole; type: functional; method in brief: as §1
Candida albicans [46] = test: Antifungal activity against Candida albicans CA4 after 48 hrs by broth microdilution method in presence of ketoconazole; type: functional; method in brief: as §1

MIC (Candida albicans [23]): 8 µg/mL (≈ 15.9 µM)
MIC (Candida albicans [24]): 16 µg/mL (≈ 31.8 µM)
MIC (Candida albicans [25]): 16 µg/mL (≈ 31.8 µM)
MIC (Candida albicans [26]): 8 µg/mL (≈ 15.9 µM)
MIC (Candida albicans [27]): 16 µg/mL (≈ 31.8 µM)
MIC (Candida albicans [28]): 8 µg/mL (≈ 15.9 µM)
MIC (Candida albicans [29]): 16 µg/mL (≈ 31.8 µM)
MIC (Candida albicans [30]): 16 µg/mL (≈ 31.8 µM)
MIC (Candida albicans [31]): 16 µg/mL (≈ 31.8 µM)
MIC (Candida albicans [32]): 8 µg/mL (≈ 15.9 µM)
Structure (SMILES): CC(C)[C@H]1CC[C@@H]2[C@]1(C)CC[C@]1(C)[C@H]3CC[C@@H]4[C@](C(=O)O)(C[C@@H](O)[C@H](O)[C@@]4(C)C(=O)O)C3=CC[C@@]21C [RETIGERIC ACID B]
fractional inhibitory concentration index (FICI) (Candida albicans [1]): 0.625
fractional inhibitory concentration index (FICI) (Candida albicans [2]): 0.625
fractional inhibitory concentration index (FICI) (Candida albicans [3]): 0.254
fractional inhibitory concentration index (FICI) (Candida albicans [4]): 0.125
fractional inhibitory concentration index (FICI) (Candida albicans [5]): 0.25
fractional inhibitory concentration index (FICI) (Candida albicans [6]): 0.254
fractional inhibitory concentration index (FICI) (Candida albicans [7]): 0.75
fractional inhibitory concentration index (FICI) (Candida albicans [8]): 0.375
fractional inhibitory concentration index (FICI) (Candida albicans [9]): 0.375
fractional inhibitory concentration index (FICI) (Candida albicans [10]): 0.625
fractional inhibitory concentration index (FICI) (Candida albicans [11]): 0.375
fractional inhibitory concentration index (FICI) (Candida albicans [12]): 0.75
fractional inhibitory concentration index (FICI) (Candida albicans [13]): 0.252
fractional inhibitory concentration index (FICI) (Candida albicans [14]): 0.254
fractional inhibitory concentration index (FICI) (Candida albicans [15]): 0.258
fractional inhibitory concentration index (FICI) (Candida albicans [16]): 0.254
Activity (Candida albicans [17]): Active
Activity (Candida albicans [18]): Active
Activity (Candida albicans [19]): Active
Activity (Candida albicans [20]): Active
Activity (Candida albicans [21]): Active
Activity (Candida albicans [22]): Active
fractional inhibitory concentration index (FICI) (Candida albicans [33]): 0.5
fractional inhibitory concentration index (FICI) (Candida albicans [34]): 0.25
fractional inhibitory concentration index (FICI) (Candida albicans [35]): 0.5
fractional inhibitory concentration index (FICI) (Candida albicans [36]): 0.625
fractional inhibitory concentration index (FICI) (Candida albicans [37]): 0.5
fractional inhibitory concentration index (FICI) (Candida albicans [38]): 0.75
fractional inhibitory concentration index (FICI) (Candida albicans [39]): 0.126
fractional inhibitory concentration index (FICI) (Candida albicans [40]): 0.127
fractional inhibitory concentration index (FICI) (Candida albicans [41]): 0.252
fractional inhibitory concentration index (FICI) (Candida albicans [42]): 0.252
fractional inhibitory concentration index (FICI) (Candida albicans [43]): 0.375
fractional inhibitory concentration index (FICI) (Candida albicans [44]): 0.253
fractional inhibitory concentration index (FICI) (Candida albicans [45]): 0.25
fractional inhibitory concentration index (FICI) (Candida albicans [46]): 0.75
